We go through three compounds from publication PMC6039304 (International Journal for Parasitology: Drugs and Drug …, 2018).

Where two headings read alike, the source gives them in different places.

Data set [1] has as its system L. infantum promastigotes. The data set is described as follows: viability of promastigotes at early stages of treatment. In kind it is cell-based, Leishmania infantum. The settings on record: 6 h, compound at IC50. The essentials: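 Promastigotes (5 × 10^5/ml) were incubated 6 h with test compounds or combinations at their IC50 values. Propidium iodide was added at 12 μM and samples were run immediately by flow cytometry (≥10^4 cells). The value is % PI-stained promastigotes relative to control, mean ± SEM of at least 3 experiments.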

Another data set concerns intracellular L.infantum. In kind it is cell-based, Leishmania infantum. The settings on record: for IC50: read-out: Intracellular amastigotes IC50. Summed up: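 THP-1 cells were differentiated with 1 μM retinoic acid for 72 h, then infected overnight at 1:4 cell:parasite. Infected cells were purified on Histopaque 1077 (1300g, 20 min) and exposed 24 h (37 °C, 5% CO2) to serial dilutions. Infection was scored by counting % infected cells in Giemsa-stained cytospins. For combinations, peptaibol was held at 5 or 2 μM while alkylphosphocholine was varied (15–0.2 or 25–0.2 μM). CI came from linear isoboles; SI = CC50/intracellular IC50.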

A short description of data set [2]: cytotoxicity in THP-1 monocytes. In kind it is cell-based, human. The settings on record: human, THP-1 monocytes. The essentials: (§1)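 THP-1 monocytes, maintained at 37 °C and 5% CO2 in RPMI with FBS and antibiotics, were seeded at 10^6/ml. They were incubated 24 h with serial dilutions of test compounds or combinations, resuspended in PBS, stained with 12 μM propidium iodide and counted by flow cytometry. CC50 is the concentration giving 50% of maximum cytotoxicity. Single-point combination tests used the alkylphosphocholine at 15 or 25 μM with peptaibol at 5 or 2 μM.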

In the next data set the test system is THP-1 monocytes. The data set is described as follows: cytotoxicity in THP-1 monocytes. In kind it is cell-based, human. The note with it: for CC50: read-out: Cytotoxicity CC50, THP-1 monocytes. Summed up: as §1
Data set [3] in a line: hemolytic potential on red blood cells. The class given is cell-based, human. The settings on record: human, red blood cells from EDTA-preserved peripheral blood. Summed up: (§2)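 EDTA-anticoagulated blood from healthy volunteers was spun at 900 g for 10 min and the red cells washed three times in PBS. Cells were mixed 1:1 (v/v) with serial dilutions of test compound prepared in PBS, incubated 1 h at 37 °C, and centrifuged. Supernatant absorbance was read at 550 nm, with water-lysed cells as 100% hemolysis. HC50 was derived as for IC50. Combinations used the alkylphosphocholine at 15 or 25 μM plus peptaibol at 5 or 2 μM.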

The next data set deals with human RBCs. The data set is described as follows: hemolytic potential on red blood cells. In kind it is cell-based. The settings on record: for Hemolysis HC50 / HC50 fold higher than that of HePC: human RBCs; for Hemolysis HC50: 1 h, 37 °C, 50% of maximum hemolysis with water; for % hemolysis: at 100 μM of each compound. Summed up:
as §2

The test system of data set [4] is L. infantum promastigotes. The data set is described as follows: antileishmanial activity in promastigote cultures. The settings on record: 24 h, read-out: Promastigotes IC50. The class given is cell-based, Leishmania infantum. Summed up: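 The L. infantum field strain came from an infected dog spleen and was grown at 26 °C in RPMI with 10% heat-inactivated FBS and 2% penicillin/streptomycin. Promastigotes at 10^6/ml were incubated with serial dilutions of test compound for 24 h at 26 °C. Cells were then resuspended in PBS, stained with 12 μM propidium iodide and analysed by flow cytometry. IC50 is the concentration killing 50% of parasites.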

Data set [5] deals with L. infantum promastigotes. The data set is described as follows: morphological changes in promastigotes. The settings on record: 6 h, 26 °C, at IC50; scanning electron microscopy. In kind it is cell-based, Leishmania infantum.
Data set [6] has as its system L. infantum promastigotes. The data set is described as follows: ROS production in promastigotes. The class given is cell-based, Leishmania infantum. The settings on record: compounds at IC50; 1 h, 3 h, 6 h.
The conditions of data set [7]: in humans; cited from earlier work.
Data set [8] deals with L. infantum promastigotes. The data set is described as follows: mitochondrial membrane polarization in promastigotes. The note with it: for ΔΨm dissipation: at 6 h, relative to control, compound alone. The class given is cell-based, Leishmania infantum. The essentials: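 Promastigotes (5 × 10^5/ml) were treated with test compounds or combinations at their IC50 values for 1, 3 or 6 h, then stained with 0.1 μM MitoTracker Red CMXRos for 30 min. Flow cytometry (488 nm laser, ≥10^4 cells, debris and autofluorescence excluded) scored the % of cells fluorescing above 10^2 (log scale) at 630 nm, relative to untreated control. Data came from at least 3 experiments.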

The next data set relates to trypanosomiasis. The note with it: mouse model; ref Kumar et al., 1991; cited from earlier work.
Setting [9] is: single compound, intracellular amastigote in THP-1 monocytes, 24 h.

Compound `CCCCCCCCCCCCCCCCOP(=O)([O-])OCC[N+](C)(C)C` [HePC, hexadecylphosphocholine, reference compound] registered a PI-stained promastigotes in [1] of 5.5%. In addition, the IC50 came to 1.8 ± 0.5 µM with intracellular L.infantum (Leishmania infantum, THP-1, 24 h) and 8.2 ± 0.7 µM in [4] (Leishmania infantum). For the same compound, in the data set on intracellular L.infantum (THP-1 CC50 / intracellular amastigote IC50), the “Selectivity Index (SI), CC50/IC50 against the intracellular form” value worked out at 15.8. The same compound registered a CC50 at 24 h in [2] of 28.6 ± 2.5 µM. The “% PI-stained THP-1 cells” value with THP-1 monocytes (15 μM HePC or 25 μM TC52, alone or combined with 5 μM AAM or 2 μM SZ, 24 h) is reported as 27.6%. The hemolysis at 1 h, 100 µM in data set [3] worked out at 96.1%. Besides, in the data set on human RBCs, the “Hemolysis HC50” value was found to be 38.3 ± 2.8 µM. Further, the “morphological alterations of promastigotes” value in data set [5] is “did not seem to affect noticeably the morphology”. The “ROS production in promastigotes” value in data set [6] is “low levels of ROS”. Further, in [7], the half-life is 100 to 200 h. Moreover, the “mitochondrial transmembrane potential (MitoTracker retention)” value in data set [8] (compounds at IC50, 1 h, 3 h, 6 h) is listed as “significantly induce accumulation of MitoTracker above the control levels”.
In the case of antiamoebin [AAM], the IC50 with intracellular L.infantum (setting [9]) is 7.5 ± 0.2 µM. Also, in the data set on THP-1 monocytes (THP-1 CC50 ratio), the “fold less cytotoxic than HePC” value is recorded as 1.4 fold and the “fold less cytotoxic than SZ” value is reported as “about 1.8 fold”. The CC50 in the data set on THP-1 monocytes (24 h) was 40.3 ± 3.2 µM. In the data set on human RBCs, the “% hemolysis” value was found to be 52.9%, the “HC50 fold higher than that of HePC” value was found to be 2.5 fold and the “Hemolysis HC50” value was found to be 94.6 ± 2.6 µM. Further, the IC50 in data set [4] (26 °C) was determined as 8.7 ± 0.1 µM. Besides, the “morphological alterations of promastigotes” value in data set [5] was “caused damage to the plasma membrane and altered flagellar morphology”. Further, in data set [6], the “ROS production in promastigotes” value is listed as “moderate levels of ROS”. Also, the trypanocidal activity entry in the data set with trypanosomiasis is recorded as “exhibits trypanocidal activity”. Further, the ΔΨm dissipation in data set [8] stood at 75%.
Consider suzukacillin A [SZ], for which, in the data set on intracellular L.infantum (setting [9]), the IC50 was found to be 7.6 ± 1.2 µM. Besides, the CC50 with THP-1 monocytes (24 h) came to 22.5 ± 3.2 µM. In the data set with human RBCs, the “% hemolysis” value worked out at 96.6%, the “HC50 fold higher than that of HePC” value is reported as 1.7 fold and the “Hemolysis HC50” value is 66.9 ± 2.2 µM. For the same compound, the IC50 in [4] (26 °C) is 8.2 ± 0.1 µM. Besides, the “ROS production in promastigotes” value in data set [6] was “moderate levels of ROS”. This compound registered a ΔΨm dissipation in data set [8] of 30%.
